In the library only some 3% were active in any assay of this set; here they are far more common.
HIF act – HIF pathway transcriptional activation | U2OS HRE-luciferase reporter, luminescence; normalized: DMSO 0%, desferrioxamine 100% | activation, % at 7.5 µM (by protocol) | actives 0.32% (n = 300,000);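 active = mean activation of at least 10% of the iron chelator positive control signal, with at least half of replicates also reaching 10%; inconclusive = mean and replicate majority disagree about reaching 10%; inactive = mean and most replicates under 10%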
NRP1-CendR mod – NRP-1/CendR interaction modulation | O14786 | FAM-RPARPAR peptide binding to NRP-1, fluorescence polarization | inhibition, % at 25 µM | actives 0.85% (n = 360,000) | AID 602438;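 active = inhibition or corrected inhibition above about 18%, plus a signal ratio from 0.5 to 1.5, limit read from the data, passing the limit was not always enough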
V-ATPase pH – yeast V-ATPase proton transport regulation by pHLuorin; AID 504577; response, % at 10 µM; actives 0.37% (n = 350,000); S. cerevisiae, pHLuorin cytosolic pH fluorescence; in the data active = response mostly above about 7.3%, no sharp cut-off; inactive = mostly below about 5.4%; also: actives read high
Yeast superoxide – yeast age-related superoxide inhibition as caloric restriction mimetic | S. cerevisiae aged cells, superoxide DHE fluorescence; hits give low values | superoxide response (% of plate mean), % at 10 µM | actives 0.18% (n = 330,000) | AID 2690;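 active = superoxide response under a set limit, about three screen SD below normal, cut at about 65% in these data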;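 also: yeast aged for seven days with compound at 30 °C before DHE staining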
AI-2 QS modul – modulators of Vibrio harveyi AI-2 quorum sensing system. Vibrio harveyi JMH597 AI-2 luminescence/OD600 ratio, 9 h; hits give low values; strain lacks LuxN and CqsS sensors; 0 = neutral-control median. activity change, % at 7.5 µM. actives 0.4% (n = 300,000). AID 2094; in the data active = activity change below about -75%, passing the limit was not always enough; inconclusive = no clear call, values can overlap the other calls;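 also: luminescence divided by OD600 gain over 9 h not by final OD600 alone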
T cruzi repl – T. cruzi replication inhibition; inhibition, % (concentration not given with the values); actives 1.4% (n = 300,000); T. cruzi beta-gal in NIH3T3, luminescence, 90 h;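 active = mean inhibition across valid replicates above about 55%, limit read from the data; inconclusive = mean below that limit but half or more replicates reach it; inactive = mean below it, under half of replicates reach it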;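 also: signal also drops with host cell toxicity which is not excluded here; higher percent means less beta-gal luminescence so fewer parasites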
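Test system: β-gal T. cruzi (Tulahuen C4) inside NIH/3T3 cells / Quantity: 5,000 cells/well / Measured by: luminescence from GalScreen with 0.05% NP40, read after 60 min / Medium: DMEM plus 2% FBS / Measure: parasite load inhibition, % / Reagent: Tulahuen C4 trypomastigotes, 5000/well / Schedule: co-culture of at least 90 h after 3 h attachment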
Hits are given with their value; i = inactive; ? = inconclusive; nt = not tested or not shown.

SMILES | HIF act | NRP1-CendR mod | V-ATPase pH | Yeast superoxide | AI-2 QS modul | T cruzi repl
CCOC(=O)c1c(NC(=O)CSc2nnnn2-c2ccccc2OCC)sc2c1CC(C)(C)NC2(C)C | i | i | i | i | i | 57
Cc1ccc(S(=O)(=O)/N=C2\C=C(NS(=O)(=O)c3ccccc3)C(=O)c3ccccc32)cc1 | nt | 65 | i | nt | nt | nt
O=C(CCCCCCC(=O)Nc1ccccc1)NO | 190 | i | i | i | i | i
O=C(O)CCCn1cc(NC(=O)COc2ccccc2F)cn1 | i | i | i | i | i | i
CCOC(=O)N1CCN(C(=O)c2ccc3c(c2)N(CC)CCS3)CC1 | i | i | i | i | i | i
CC(=O)c1ccc(S(=O)(=O)N2CCN(CC(=O)Nc3ccccc3C(=O)NC3CC3)CC2)cc1 | nt | 17 | i | i | nt | nt
Cc1ccc(N2CCN(c3ccc(C)cc3)C2c2cccnc2)cc1 | i | i | i | i | i | 59
CCCCOC(=O)Oc1ccc2c(=O)c(Oc3cc(C)cc(C)c3)coc2c1 | i | i | i | i | i | i
c1ccc2c(c1)ccc1ccccc12 | nt | i | i | i | nt | nt
Cc1cccc(NC(=O)CNC(=O)c2cc(C3CC3)nn2-c2ccccc2)c1C | nt | i | 24 | nt | nt | nt
CCN(CC)S(=O)(=O)c1ccc2c(c1)c(=O)c(C(=O)NCCN(C)CCc1ccccc1)cn2C | i | i | i | i | i | 56
Cc1ccc(NC(=O)COC(=O)CCc2c(C)nc3ncnn3c2C)cc1 | nt | i | i | i | nt | nt
CC1=C(C(N)=O)C(c2cccnc2)n2nc(-c3cccc(C)c3)nc2N1 (stereo unspecified) | i | i | i | i | i | 65.6
O=C(CCC(=O)Nc1ccccc1Cl)NN=C1CCCC1 | nt | 21.9 | i | i | i | nt
COc1cc(CNc2ccc(CNc3ncn[nH]3)cc2)ccc1OCc1ccccc1 | i | i | i | i | i | i
Cc1ccc(-n2cccc2C(=S)N=P(N(C)C)(N(C)C)N(C)C)cc1 | i | i | i | i | i | 59
COC(=O)CCCC1=CC2=CC(=O)C(C)(OC(=O)c3cccs3)C(=O)C2=CN1CCc1ccccn1 (stereo unspecified) | i | i | i | i | i | i
Cc1ccc(NC(=O)CCC(=O)N2CCN(S(=O)(=O)c3ccc(C)cc3)CC2)cc1 | nt | 45 | i | i | nt | nt
CC1(C)CC(=O)C2=C(C1)NC1=C(C(=O)c3ccccc31)C2c1ccccc1 (stereo unspecified) | i | i | i | i | i | i
Cc1ccccc1NC(=O)CSc1ccc(-c2ccccn2)nn1 | i | i | i | i | i | i
c1ccc(CCc2nc(-c3cccnc3)no2)cc1 | i | i | i | i | -93.3 | i
CCOC(=O)C1CCCN(C(=S)NC(=O)/C=C/c2ccc(F)cc2)C1 (stereo unspecified) | i | i | i | i | i | i
COc1cc(/C=N/Nc2ccc(C(=O)O)cc2)cc(OC)c1OC | i | i | i | i | i | i
CCOC(=O)c1cc2occc2n1Cc1c(F)cccc1Cl | i | i | i | i | i | i
COC(=O)C1CCN(Cc2ccc(OCCCN3CCN(c4ccc([N+](=O)[O-])cc4)CC3)cc2)CC1 | i | i | i | i | i | 61
SMILES | HIF act | NRP1-CendR mod | V-ATPase pH | Yeast superoxide | AI-2 QS modul | T cruzi repl
CCCCNC(=O)C1c2ccccc2OCC(=O)N1Cc1ccc2c(c1)OCO2 (stereo unspecified) | nt | 19 | nt | nt | nt | nt
O=C1C(=O)c2ccc(-c3ccccc3)cc2-c2ccccc21 | i | i | i | i | i | ?
CC(NC(=O)COc1ncnc2cc([N+](=O)[O-])ccc12)c1ccccc1 (stereo unspecified) | i | i | i | i | i | i
Cn1c(=O)c2cc(S(=O)(=O)NCCC(=O)NCCc3ccc(Cl)cc3)ccc2n(C)c1=O | i | i | 22 | i | i | i
CCOC(=O)c1c(NC(=O)CSc2nc3ccc(C)cc3[nH]2)sc2c1CC(C)(C)NC2(C)C | i | i | i | i | i | 61
Cc1nn(CCc2nn[nH]n2)c2nc(-c3ccc(Br)cc3)cc(C(F)(F)F)c12 | i | i | i | i | i | i
O=C(c1ccc2c(c1)OCO2)C1CCCN(C2CCN(CCc3ccccc3)CC2)C1 (stereo unspecified) | i | i | i | i | i | 69
COc1ccc(CCNC(=O)C2CCCN(S(C)(=O)=O)C2)cc1OC (stereo unspecified) | i | i | i | i | -291.5 | i
O=C1c2ccc(Oc3cccc([N+](=O)[O-])c3)cc2C(=O)N1c1ccccn1 | i | i | i | i | i | i
Cc1ccc(NC2=C/C(=N\S(=O)(=O)c3cccs3)c3ccccc3C2=O)c(C)c1 | i | i | i | i | i | 57
CN(CCO)c1cc(NCCCN2CCC(Cc3ccccc3)CC2)c2nonc2c1[N+](=O)[O-] | i | i | i | i | i | 65.0
O=S(=O)(NCC(c1cccnc1)N1CCN(c2ccc(F)cc2)CC1)c1cc(F)ccc1F (stereo unspecified) | i | i | i | i | i | 58
CCOc1cccc(-c2c(C(=O)N/N=C/c3sccc3C)nnn2-c2nonc2N)c1 | i | i | i | i | i | i
Cc1nc2nc(CCNS(=O)(=O)c3ccc(Cl)cc3)cn2nc1C | i | i | 13 | i | i | i
CCOC(=O)C1(Cc2ccccc2Cl)CCN(C(=O)CN2CCOC2=O)CC1 | i | 23 | i | i | i | i
CCOC(=O)c1sc(NC(=O)Nc2ccccc2)cc1C | i | i | i | i | i | i
CC(Sc1nnnn1C1CC1)C(=O)N1c2ccccc2NC(=O)C1(C)C (stereo unspecified) | nt | 26 | i | i | nt | nt
Cc1cc(OCCOCCN2CCCC2)ccc1C(C)C | i | i | i | i | i | 57
CCNC(=O)C(=O)NCC1OCCCN1S(=O)(=O)c1ccc(F)cc1C (stereo unspecified) | i | i | i | i | i | i
O=C(NC1CCN(S(=O)(=O)c2ccc(F)cc2)CC1)c1ccc(F)cc1 | i | i | i | i | i | i
Cc1ccc(Cn2c(C(C)Nc3nc(-c4ccc(C)cc4)cs3)nc3cc(Cl)c(Cl)cc32)cc1 (stereo unspecified) | i | i | i | i | i | i
Cc1ccc(C)c(-n2c(SCC(=O)N3CCC(C(=O)O)CC3)nnc2-c2cccc(Cl)c2)c1 | i | 27 | i | i | i | i
Cn1cc(CN2CCC(C(=O)Nc3cccc(-c4cscn4)c3)CC2)cn1 | 73.2 | i | i | i | i | i
CCN1C(=O)/C(=C/c2nc3ccccc3c(=O)n2-c2ccc(C)cc2)c2ccccc21 | i | i | i | i | i | 73.8
CCc1ccc(C(=O)Nc2ccc3c(c2)n(C)c(=O)n3C)cc1 | i | i | i | i | i | i
CC(C)Cn1cnc2c1c(=O)n(CC(=O)NC(=O)NC(C)(C)C)c(=O)n2Cc1ccccc1 | i | 18 | i | i | nt | i
Cn1c(C(=O)N[C@@H](Cc2ccccc2)C(=O)O)cc2cc(F)ccc21 | i | i | i | i | i | i
COc1cc(/C=N/NC(=O)c2ccc(O)cc2)ccc1OCC(=O)Nc1cccc([N+](=O)[O-])c1 | i | i | i | i | i | i
O=C(Cc1ccc(F)cc1)Nc1ccc(S(=O)(=O)N2CCCC2)cc1 | i | i | i | i | i | i
CCOC(=O)c1[nH]c2ccc(OC)cc2c1NS(=O)(=O)c1ccc(Cl)s1 | i | i | i | i | -84 | i
